Measured values: ChEMBL document CHEMBL1123153, “Synthesis and antitumor and antiviral properties of 5-alkyl-2'-deoxyuridines, 3',5'-cyclic monophosphates, and neutral cyclic triesters” (1986)
≈ marks a conversion by molar mass, not a printed value.

Each compound was assayed on Human alphaherpesvirus 2 (assay: Antiviral activity against Herpes Simplex Virus-2(196)). Conditions: not given.
Format: functional

SMILES	MIC50 [µg/mL]
O=c1[nH]c(=O)n([C@H]2C[C@H](O)[C@@H](CO)O2)cc1/C=C/Br [BRIVUDINE]	100 (≈ 300 µM)
CCc1cn([C@H]2C[C@H](O)[C@@H](CO)O2)c(=O)[nH]c1=O [EDOXUDINE]	2 (≈ 7.8 µM)
CC(C)c1cn([C@H]2C[C@H](O)[C@@H](CO)O2)c(=O)[nH]c1=O [EPERVUDINE]	400 (≈ 1480 µM)

What follows are compounds tested on Human alphaherpesvirus 2 (assay: Antiviral activity against Herpes Simplex Virus-2(G)). Conditions: not given.
Format: functional

SMILES	MIC50 [µg/mL]
CCCCCCc1cn([C@H]2C[C@H](O)[C@@H](CO)O2)c(=O)[nH]c1=O	400 (≈ 1280 µM)
O=c1[nH]c(=O)n([C@H]2C[C@H](O)[C@@H](CO)O2)cc1/C=C/Br [BRIVUDINE]	1 (≈ 3 µM)
CCc1cn([C@H]2C[C@H](O)[C@@H](CO)O2)c(=O)[nH]c1=O [EDOXUDINE]	0.4 (≈ 1.56 µM)
CC(C)c1cn([C@H]2C[C@H](O)[C@@H](CO)O2)c(=O)[nH]c1=O [EPERVUDINE]	40 (≈ 148 µM)

The compounds below were run on Human alphaherpesvirus 2 (assay: Antiviral activity against Herpes Simplex Virus-2(Lyons)). Conditions: not given.
Format: functional

SMILES	MIC50 [µg/mL]
CCCCCCc1cn([C@H]2C[C@H](O)[C@@H](CO)O2)c(=O)[nH]c1=O	300 (≈ 960 µM)
O=c1[nH]c(=O)n([C@H]2C[C@H](O)[C@@H](CO)O2)cc1/C=C/Br [BRIVUDINE]	1 (≈ 3 µM)
CCc1cn([C@H]2C[C@H](O)[C@@H](CO)O2)c(=O)[nH]c1=O [EDOXUDINE]	0.2 (≈ 0.78 µM)
CC(C)c1cn([C@H]2C[C@H](O)[C@@H](CO)O2)c(=O)[nH]c1=O [EPERVUDINE]	100 (≈ 370 µM)

What follows are compounds tested on Human alphaherpesvirus 1 (assay: Antiviral activity against Herpes Simplex Virus-1(F)). Conditions: not given.
Format: functional

SMILES	MIC50 [µg/mL]
CCCCCCc1cn([C@H]2C[C@H](O)[C@@H](CO)O2)c(=O)[nH]c1=O	> 400
O=c1[nH]c(=O)n([C@H]2C[C@H](O)[C@@H](CO)O2)cc1/C=C/Br [BRIVUDINE]	0.02 (≈ 0.06 µM)
CCc1cn([C@H]2C[C@H](O)[C@@H](CO)O2)c(=O)[nH]c1=O [EDOXUDINE]	2 (≈ 7.8 µM)
CC(C)c1cn([C@H]2C[C@H](O)[C@@H](CO)O2)c(=O)[nH]c1=O [EPERVUDINE]	2 (≈ 7.4 µM)

Each compound was assayed on Human alphaherpesvirus 1 (assay: Antiviral activity against Herpes Simplex Virus-1(KOS)). Conditions: not given.
Format: functional

SMILES	MIC50 [µg/mL]
CCCCCCc1cn([C@H]2C[C@H](O)[C@@H](CO)O2)c(=O)[nH]c1=O	> 400
O=c1[nH]c(=O)n([C@H]2C[C@H](O)[C@@H](CO)O2)cc1/C=C/Br [BRIVUDINE]	0.02 (≈ 0.06 µM)
CCc1cn([C@H]2C[C@H](O)[C@@H](CO)O2)c(=O)[nH]c1=O [EDOXUDINE]	0.7 (≈ 2.73 µM)
CC(C)c1cn([C@H]2C[C@H](O)[C@@H](CO)O2)c(=O)[nH]c1=O [EPERVUDINE]	7 (≈ 25.9 µM)

What follows are compounds tested on Human alphaherpesvirus 1 (assay: Antiviral activity against Herpes Simplex Virus-1 (McIntyre)). Conditions: not given.
Format: functional

SMILES	MIC50 [µg/mL]
CCCCCCc1cn([C@H]2C[C@H](O)[C@@H](CO)O2)c(=O)[nH]c1=O	300 (≈ 960 µM)
O=c1[nH]c(=O)n([C@H]2C[C@H](O)[C@@H](CO)O2)cc1/C=C/Br [BRIVUDINE]	0.02 (≈ 0.06 µM)
CCc1cn([C@H]2C[C@H](O)[C@@H](CO)O2)c(=O)[nH]c1=O [EDOXUDINE]	0.2 (≈ 0.78 µM)
CC(C)c1cn([C@H]2C[C@H](O)[C@@H](CO)O2)c(=O)[nH]c1=O [EPERVUDINE]	1 (≈ 3.7 µM)

The compounds below were run on L1210 (assay: Cytostatic activity against proliferation of L1210/0 cells). Conditions: Mus musculus, read-out: ID50 (the source's name).
Format: functional
Summary of the method: (§1)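 Murine leukemia L1210 cells: parental L1210/0 and L1210/BdUrd, a thymidine-kinase-deficient mutant selected from L1210/0 by growth in the presence of 260 µg/mL 5-bromo-2'-deoxyuridine. Value is the dose inhibiting tumor cell proliferation by 50% (ID50).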

SMILES	IC50 [µg/mL]
CCCCCCc1cn([C@H]2C[C@H](O)[C@@H](CO)O2)c(=O)[nH]c1=O	172 (≈ 551 µM)
CCc1cn([C@H]2C[C@H](O)[C@@H](CO)O2)c(=O)[nH]c1=O [EDOXUDINE]	1.6 (≈ 6.24 µM)

These compounds were tested on L1210 (assay: Compound was tested for Cytostatic activity against proliferation of L1210/0 cells (murine leukemia L1210 cell line)). Conditions: Mus musculus, read-out: ID50 (the source's name).
Format: functional
Summary of the method: as §1

SMILES	IC50 [µg/mL]
CC(C)c1cn([C@H]2C[C@H](O)[C@@H](CO)O2)c(=O)[nH]c1=O [EPERVUDINE]	> 500

The compounds below were run on L1210 (assay: Cytostatic activity against proliferation of L1210/BdU cells). Conditions: Mus musculus, read-out: ID50 (the source's name).
Format: functional
Summary of the method: as §1

SMILES	IC50 [µg/mL]
CCCCCCc1cn([C@H]2C[C@H](O)[C@@H](CO)O2)c(=O)[nH]c1=O	195 (≈ 624 µM)
CCc1cn([C@H]2C[C@H](O)[C@@H](CO)O2)c(=O)[nH]c1=O [EDOXUDINE]	> 500

Each compound was assayed on L1210 (assay: Compound was tested for Cytostatic activity against proliferation of L1210/BdU cells (thymidine kinase deficient L1210 cell line)). Conditions: Mus musculus, read-out: ID50 (the source's name).
Format: functional
Summary of the method: as §1

SMILES	IC50 [µg/mL]
CC(C)c1cn([C@H]2C[C@H](O)[C@@H](CO)O2)c(=O)[nH]c1=O [EPERVUDINE]	> 500

What follows are compounds tested on Raji (assay: Cytostatic activity against proliferation of Raji/0 cells). Conditions: Homo sapiens, read-out: ID50 (the source's name).
Format: functional

SMILES	IC50 [µg/mL]
CCCCCCc1cn([C@H]2C[C@H](O)[C@@H](CO)O2)c(=O)[nH]c1=O	151 (≈ 483 µM)
CCc1cn([C@H]2C[C@H](O)[C@@H](CO)O2)c(=O)[nH]c1=O [EDOXUDINE]	2.9 (≈ 11.3 µM)

These compounds were tested on Raji (assay: Compound was tested for Cytostatic activity against proliferation of Raji/0 cells (human lymphoblast Raji cells line)). Conditions: read-out: ID50 (the source's name).
Format: functional

SMILES	IC50 [µg/mL]
CC(C)c1cn([C@H]2C[C@H](O)[C@@H](CO)O2)c(=O)[nH]c1=O [EPERVUDINE]	> 500

Each compound was assayed on Raji (assay: Cytostatic activity against proliferation of Raji/TK cells). Conditions: Homo sapiens, read-out: ID50 (the source's name).
Format: functional

SMILES	IC50 [µg/mL]
CCCCCCc1cn([C@H]2C[C@H](O)[C@@H](CO)O2)c(=O)[nH]c1=O	173 (≈ 554 µM)
CCc1cn([C@H]2C[C@H](O)[C@@H](CO)O2)c(=O)[nH]c1=O [EDOXUDINE]	> 500

These compounds were tested on Raji (assay: Compound was tested for Cytostatic activity against proliferation of Raji/TK cells (thymidine kinase deficient Raji cell line)). Conditions: Homo sapiens, read-out: ID50 (the source's name).
Format: functional

SMILES	IC50 [µg/mL]
CC(C)c1cn([C@H]2C[C@H](O)[C@@H](CO)O2)c(=O)[nH]c1=O [EPERVUDINE]	> 500

These compounds were tested on Vesicular stomatitis virus (assay: Antiviral activity against vesicular stomatitis virus). Conditions: not given.
Format: functional

SMILES	MIC50 [µg/mL]
O=c1[nH]c(=O)n([C@H]2C[C@H](O)[C@@H](CO)O2)cc1/C=C/Br [BRIVUDINE]	> 400
CCc1cn([C@H]2C[C@H](O)[C@@H](CO)O2)c(=O)[nH]c1=O [EDOXUDINE]	> 400
CC(C)c1cn([C@H]2C[C@H](O)[C@@H](CO)O2)c(=O)[nH]c1=O [EPERVUDINE]	> 400

These compounds were tested on Vaccinia virus (assay: Antiviral activity against vaccinia virus). Conditions: Orthopoxvirus vaccinia.
Format: functional

SMILES	MIC50 [µg/mL]
CCCCCCc1cn([C@H]2C[C@H](O)[C@@H](CO)O2)c(=O)[nH]c1=O	300 (≈ 960 µM)
O=c1[nH]c(=O)n([C@H]2C[C@H](O)[C@@H](CO)O2)cc1/C=C/Br [BRIVUDINE]	2 (≈ 6 µM)
CCc1cn([C@H]2C[C@H](O)[C@@H](CO)O2)c(=O)[nH]c1=O [EDOXUDINE]	0.7 (≈ 2.73 µM)
CC(C)c1cn([C@H]2C[C@H](O)[C@@H](CO)O2)c(=O)[nH]c1=O [EPERVUDINE]	300 (≈ 1110 µM)
